Screens as filed in PubChem.
Env fusion inh = inhibitors of HIV-1 Env-driven cell-cell fusion, primary screen, HeLa-JRFL effector, CEM21 target cells, luciferase; inhibition, % at 12.3 µM; 360,000 compounds, 1.1% hits; AID 651610, 2012;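 active = mean replicate inhibition score of at least 50 and every replicate individually at or above 50; inconclusive = only one of the two criteria met; inactive = mean below 50 and not all replicates reaching 50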
GSK3beta inhib = human GSK3beta kinase inhibitors, primary screen, biochemical, cell-free homogeneous, HTS | Glycogen synthase kinase-3 beta (Homo sapiens), P49841 | GST-GSK3beta kinase, ADP-Glo luminescence, 60 min; active compounds read low | activity score (negative = inhibition), % at 10 µM | 300,000 compounds, 0.038% hits;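 active = more than half of replicate wells score below -50%, meaning over 50% inhibition versus plate controls; inconclusive = some replicates but at most half score below -50%; inactive = no replicate scores below -50%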
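Test system: GST-tagged human GSK3beta kinase, cell-free; evaluation: activity score scaled between in-plate DMSO and GW8510 controls; measured by: ADP-Glo luminescence; incubation: 60 min reaction, RT; benchmarks: DMSO and 20 µM GW8510; reagent: peptide substrate plus 25 µM ATP (final); medium: Tris/MgCl2 kinase buffer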
GSK3 alpha inh = blockers of GSK3A enzyme activity – biochemical, luminescence, cell-free homogeneous, HTS, primary screen. Glycogen synthase kinase-3 alpha (Homo sapiens), P49840. GSK-3 alpha kinase, ADP-Glo luminescence, 60 min. inhibition, % at 10 µM. 320,000 compounds, 0.1% hits. AID 2650, 2010;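 active = more than half of replicates show inhibition above 20%; inconclusive = some but at most half of replicates above 20% inhibition; inactive = no replicate shows inhibition above 20%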;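 note: GST-tagged GSK-3 alpha with peptide substrate and 25 µM ATP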
CDK5 inh = inhibitors of human CDK5/p35 kinase, primary screen, biochemical, single concentration | inhibition, % at 10 µM | Recombinant CDK5/p35, ADP-Glo luminescence, 60 min | 330,000 compounds, 0.01% hits | AID 488839, 2010;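 active = highest replicate inhibition of at least 50% and at least 75% of replicates reaching 50%; inconclusive = only one of the two criteria met; inactive = both criteria failed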
STK33 kinase inh = inhibitors of purified STK33 kinase, primary screen, biochemical, ADP-Glo luminescence, homogeneous, cell-free; Serine/threonine-protein kinase 33 (Homo sapiens), Q9BYT3; MBP phosphorylation; inhibition, % at 10 µM; 320,000 compounds, 0.073% hits; AID 2661, 2010;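 active = inhibition at or above 25%, using the most active replicate where run in duplicate; inactive = inhibition below 25%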
Target sequence (Q9BYT3 whole entry, looked up): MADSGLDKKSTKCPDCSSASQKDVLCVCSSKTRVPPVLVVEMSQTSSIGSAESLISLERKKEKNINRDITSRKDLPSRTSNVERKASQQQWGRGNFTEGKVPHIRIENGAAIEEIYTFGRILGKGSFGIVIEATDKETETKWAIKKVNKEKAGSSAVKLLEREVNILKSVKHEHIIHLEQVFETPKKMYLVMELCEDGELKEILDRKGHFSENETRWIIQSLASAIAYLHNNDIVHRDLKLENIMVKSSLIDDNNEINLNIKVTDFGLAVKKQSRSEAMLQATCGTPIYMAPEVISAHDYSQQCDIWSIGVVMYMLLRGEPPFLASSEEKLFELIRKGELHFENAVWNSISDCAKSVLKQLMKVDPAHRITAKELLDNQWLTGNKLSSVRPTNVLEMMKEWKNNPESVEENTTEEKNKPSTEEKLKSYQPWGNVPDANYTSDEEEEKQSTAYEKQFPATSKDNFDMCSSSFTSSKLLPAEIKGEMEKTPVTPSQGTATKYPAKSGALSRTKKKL
INS-1E GSIS act = GLuc luminescence reporter in INS-1E cells, primary screen for activators of glucose-dependent secretion of insulin; 370,000 compounds, 0.61% hits; activation, % at 16.6 µM; INS-1E GLuc reporter insulin secretion, 2-3 h; AID 743287, 2014;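 active = lowest replicate activation of at least 40%, so every replicate reaches that level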
Hits are given with their value; – = inactive; ? = inconclusive; · = no result given; + = active, no number; [ ] = another dose, or the depositor's remark. In the library only some 1.4% were active in any assay of this set; here they are far more common.

SMILES | Env fusion inh | GSK3beta inhib | GSK3 alpha inh | CDK5 inh | STK33 kinase inh | INS-1E GSIS act
C/C(Cl)=C/Cn1c(N2CCCC2)nc2c1c(=O)n(C)c(=O)n2C | · | · | – | – | – | ·
Cc1noc(C)c1S(=O)(=O)Nc1ccc2c(c1)C(=O)N([C@@H](C)CO)C[C@H](C)[C@H](CN(C)C(=O)NC(C)C)OCCCC[C@H](C)O2 | – | · | · | · | · | –
O=S(Cc1ccc(Br)cc1)Cc1nnc(SCc2c(F)cccc2Cl)n1-c1ccccc1 (configuration not stated) | · | – | – | – | – | –
COc1ccc(/C=N/NC(=O)CCSc2nc3ccccc3s2)cc1OC | – | – | – | – | – | 54
C[C@H]1CN([C@@H](C)CO)C(=O)c2cc(NS(=O)(=O)c3ccc(F)cc3)ccc2O[C@H]1CN(C)S(=O)(=O)c1ccc(F)cc1 | 58[16.7 µM] | · | · | · | · | –
CNC[C@H]1Oc2ncc(C#CC3CCCC3)cc2C(=O)N([C@H](C)CO)C[C@H]1C | – | · | · | · | · | –
O=C(C[C@H]1C[C@H]2c3cc(NC(=O)Nc4ccccc4)ccc3O[C@H]2[C@H](CO)O1)NCCN1CCCCC1 | – | · | · | · | · | –
O=C1N(c2ccccc2)c2ccccc2[C@]12C[C@H](O)CO2 | – | · | · | · | · | 55
COc1ccc2c3c(n(C)c2c1)[C@H](CO)N(Cc1ccncc1)CC31CN(C(=O)NC(C)C)C1 | · | · | · | · | · | –
CNc1ccc2ncc(-c3ccc(OC)c(OC)c3)n2n1 | 58.3 | · | · | · | · | –
C[C@H]1CCCCO[C@H](CN(C)C(=O)Nc2ccc(C(F)(F)F)cc2)[C@@H](C)CN([C@@H](C)CO)C(=O)c2cc(NS(=O)(=O)c3ccc(F)cc3)ccc2O1 | 77.5[16.7 µM] | · | · | · | · | –
CC(=O)Nc1ccc2c(c1)C(=O)N(C)[C@@H]1CC[C@@H](CC(=O)Nc3cn(C)nc3C)O[C@H]1CO2 | – | · | · | · | · | –
COc1cc(/C=N/n2c(-c3cc(C)[nH]n3)n[nH]c2=S)ccc1O | – | – | – | – | 31 | –
Cc1ccc(C(C(=O)NC2CCCCC2)N(C(=O)Cc2c[nH]c3ccccc23)c2ccccc2)o1 (configuration not stated) | 112 | – | – | – | – | ·
COCCCN(C(=O)C1CCCCC1)c1c(N)n(Cc2ccccc2)c(=O)[nH]c1=O | · | · | – | – | – | –
COc1ccccc1CNC(=O)C[C@H]1C[C@@H]2c3cc(NC(=O)c4cccnc4)ccc3O[C@@H]2[C@@H](CO)O1 | 89.7[16.7 µM] | · | · | · | · | –
C[C@@H]1CN([C@@H](C)CO)C(=O)c2cc(NC(=O)Cc3ccccc3)ccc2O[C@@H](C)CCCCO[C@@H]1CN(C)C(=O)Cc1ccccc1 | – | · | · | · | · | –
O=C(c1ccco1)N1CCN(c2nc(C(F)(F)F)nc3c2nnn3Cc2ccccc2)CC1 | 67.2 | – | – | – | – | –
CO[C@H]1CN(C)C(=O)c2ccc(NC(C)=O)cc2OC[C@@H](C)N(Cc2ccccn2)C[C@H]1C | – | · | · | · | · | –
O=C(C[C@@H]1CC[C@H]2[C@@H](COC[C@H](O)CN2Cc2cccc(C(F)(F)F)c2)O1)NCc1ccc(Cl)cc1 | 68[16.7 µM] | · | · | · | · | –
Cc1ccc(S(=O)(=O)N(C)C[C@H]2Oc3ccc(NC(=O)C4CCCCC4)cc3CC(=O)N([C@H](C)CO)C[C@@H]2C)cc1 | – | · | · | · | · | –
O=C(Nc1ccc(OCC(F)(F)C(F)F)c(C(F)(F)F)c1)c1ccccc1 | · | – | – | – | – | ·
Cc1nnc2n1N=CC=C(c1ccccc1)S2 | – | – | – | – | – | 41
COc1cccc(CNC(=O)C[C@@H]2C=C[C@@H](NC(C)=O)[C@H](CO)O2)c1 | – | · | · | · | · | –
Cc1noc(C)c1S(=O)(=O)Nc1ccc2c(c1)C(=O)N([C@H](C)CO)C[C@@H](C)[C@@H](CN(C)S(=O)(=O)c1ccccc1)O2 | · | · | · | · | · | –
SMILES | Env fusion inh | GSK3beta inhib | GSK3 alpha inh | CDK5 inh | STK33 kinase inh | INS-1E GSIS act
O=C(CC1c2ccccc2Oc2ccccc21)Nc1ccccc1C(F)(F)F | · | – | – | – | – | 102
COc1cccc(S(=O)(=O)N2CC[C@H]3[C@H](CO)Nc4ccc(Br)cc4[C@H]32)c1 | · | · | · | · | · | –
Nc1ccccc1-c1nc2ccccc2[nH]1 | – | – | – | – | – | ·
N#Cc1ccc(-c2ccc3c(c2)[C@@H]2[C@@H](CCN2C(=O)C2CCCC2)[C@@H](CO)N3)cc1 | · | · | · | · | · | 41
C[C@@H]1CN([C@@H](C)CO)C(=O)Cc2cc(NC(=O)Nc3ccc(F)cc3)ccc2O[C@H]1CN(C)Cc1ccc(Oc2ccccc2)cc1 | – | · | · | · | · | –
COc1ccc(C(=O)CSc2nnc(CNc3ccc(C)cc3C)o2)cc1 | ? | – | – | – | – | 59
C[C@H]1CN([C@@H](C)CO)S(=O)(=O)c2ccc(-c3cccc(F)c3)cc2O[C@H]1CN(C)S(=O)(=O)c1ccccc1 | 90[16.7 µM] | · | · | · | · | –
CCN1C(=O)Nc2cccc3cccc1c23 | 62 | – | – | – | – | –
COc1ccc(NC(=O)Cc2c(SC)c3ccccc3n2Cc2ccccc2)cc1 | – | – | – | – | – | 97
CCCCCCCn1c2c(c(=N)c3c1CCC3)CCCC2 | 72 | – | · | – | · | ·
CCOC(=O)c1c(C)[nH]c(C(=O)COC(=O)c2cnccn2)c1C | – | · | – | – | – | 70
COC(=O)C1=C(C)N(C)C(=NCc2ccc(C(F)(F)F)cc2)NC1c1ccc(C(F)(F)F)cc1 (configuration not stated) | – | · | · | · | · | –
CCn1c(SCC(=O)N/N=C/c2ccc(OC)c(OC)c2)nc2ccccc21 | – | – | – | – | – | 84
